Test results: ChEMBL document CHEMBL3826879, “Synthesis and biological evaluation of analogues of the potent ADAM8 inhibitor cyclo(RLsKDK) for the treatment of inflammatory diseases and cancer metastasis” (Bioorg Med Chem, 2016)
Where a SMILES comes first, the peptide text is derived from it. Bridges are numbered along the chain shown (N, C = ends). [ ]: non-standard residue; d: D form. Arg(NO2) = N=C(NCCC[C@H](N)C(=O)O)N[N+](=O)[O-]; Lys(Me3) = C[N+](C)(C)CCCC[C@H](N)C(=O)O; hArg = N=C(N)NCCCC[C@H](N)C(=O)O; tBuAla = CC(C)(C)C[C@H](N)C(=O)O; Cit = NC(=O)NCCC[C@H](N)C(=O)O; hLeu = CC(C)CC[C@H](N)C(=O)O; β3hS = N[C@@H](CO)CC(=O)O; Nle = CCCC[C@H](N)C(=O)O; Orn = NCCC[C@H](N)C(=O)O; Dab = NCC[C@H](N)C(=O)O; Nva = CCC[C@H](N)C(=O)O; Dap = NC[C@H](N)C(=O)O; βAla = NCCC(=O)O

These compounds were tested against T1, Disintegrin and metalloproteinase domain-containing protein 8 (Homo sapiens, UniProt P78325) (assay: Inhibition of ADAM8 (unknown origin) expressed in African green monkey COS7 cells co-expressing CD23 assessed as inhibition of CD23 shedding after 6 hrs by ELISA).
T1 sequence (P78325 whole entry): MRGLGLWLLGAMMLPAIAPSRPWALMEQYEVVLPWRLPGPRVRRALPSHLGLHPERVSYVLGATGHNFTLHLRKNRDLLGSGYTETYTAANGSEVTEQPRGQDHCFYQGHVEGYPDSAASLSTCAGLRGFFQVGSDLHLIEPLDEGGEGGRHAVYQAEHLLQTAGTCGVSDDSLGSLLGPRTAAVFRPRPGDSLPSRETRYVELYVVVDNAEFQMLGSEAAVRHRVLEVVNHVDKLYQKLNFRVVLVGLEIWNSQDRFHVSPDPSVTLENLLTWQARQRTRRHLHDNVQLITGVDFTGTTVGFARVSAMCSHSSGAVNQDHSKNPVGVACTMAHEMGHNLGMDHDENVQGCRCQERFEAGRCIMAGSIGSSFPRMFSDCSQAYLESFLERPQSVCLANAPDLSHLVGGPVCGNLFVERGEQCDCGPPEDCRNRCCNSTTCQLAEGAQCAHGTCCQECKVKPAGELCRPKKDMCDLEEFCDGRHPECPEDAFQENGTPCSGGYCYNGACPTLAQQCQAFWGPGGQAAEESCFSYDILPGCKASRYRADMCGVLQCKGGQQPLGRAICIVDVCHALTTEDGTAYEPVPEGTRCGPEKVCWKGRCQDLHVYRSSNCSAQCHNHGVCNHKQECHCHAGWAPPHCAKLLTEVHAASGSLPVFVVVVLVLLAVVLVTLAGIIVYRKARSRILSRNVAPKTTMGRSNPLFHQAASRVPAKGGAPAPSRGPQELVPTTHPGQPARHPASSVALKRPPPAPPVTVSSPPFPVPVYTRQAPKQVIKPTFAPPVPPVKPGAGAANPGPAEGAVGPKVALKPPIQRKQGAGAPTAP
Assay type: cell-based, COS-7
Method in brief: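 COS7 cells co-transfected with CD23 and ADAM8 cDNA, seeded at 2 × 10^5 cells/well and exposed to peptide at 10 nM–10 μM for 6 h. Supernatant CD23 measured by sandwich ELISA: biotinylated anti-CD23 monoclonal antibody, 2 h at room temperature, streptavidin–HRP 1 h, TMB substrate, absorbance at 405 nm. Samples in duplicate against 400–12.5 units/mL standards. IC50 derived.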
`CC(C)C[C@@H]1NC(=O)[C@H](CCCNC(=N)N)NC(=O)[C@H](CCCCN)NC(=O)[C@H](CC(=O)O)NC(=O)[C@H](CCCCN)NC(=O)C[C@@H](C(=O)O)NC1=O` (KDKRLD-OH; lactam N-6) gave an IC50 of 0.42 µM. `CC(C)C[C@@H]1NC(=O)[C@H](CCCNC(=N)N)NC(=O)[C@H](CCCCN)NC(=O)[C@H](CC(=O)O)NC(=O)[C@H](CCCCN)NC(=O)[C@H](CO)NC1=O` (cyclo(DKRLSK)) gave an IC50 of 0.24 µM. `CC(C)C[C@@H]1NC(=O)[C@H](CCCNC(=N)N)NC(=O)[C@H](CCCCN)NC(=O)[C@H](CC(=O)O)NC(=O)[C@H](CCCCN)NC(=O)C[C@H](CO)NC1=O` (cyclo(DKRL[β3hS]K)) gave an IC50 of 0.157 µM. `CC(C)C[C@@H]1NC(=O)[C@H](CCCNC(=N)N)NC(=O)[C@H](CCCCN)NC(=O)[C@H](CC(=O)O)NC(=O)[C@H](CCCCN)NC(=O)CCNC1=O` (cyclo(DKRL[βAla]K)) showed an IC50 of 1.65 µM. For `CCCC[C@@H]1NC(=O)[C@H](CCCNC(=N)N)NC(=O)[C@H](CCCCN)NC(=O)[C@H](CC(=O)O)NC(=O)[C@H](CCCCN)NC(=O)CCNC1=O` (cyclo(DKR[Nle][βAla]K)), the IC50 was 0.378 µM. `CCC[C@@H]1NC(=O)[C@H](CCCNC(=N)N)NC(=O)[C@H](CCCCN)NC(=O)[C@H](CC(=O)O)NC(=O)[C@H](CCCCN)NC(=O)CCNC1=O` (cyclo(DKR[Nva][βAla]K)) was tested, and the IC50 was 0.452 µM. With `CC(C)CC[C@@H]1NC(=O)[C@H](CCCNC(=N)N)NC(=O)[C@H](CCCCN)NC(=O)[C@H](CC(=O)O)NC(=O)[C@H](CCCCN)NC(=O)C[C@H](CO)NC1=O` (cyclo(DKR[hLeu][β3hS]K)) the IC50 was 0.142 µM. `CC(C)CC[C@@H]1NC(=O)[C@H](CCCNC(=N)N)NC(=O)[C@H](CCCCN)NC(=O)[C@H](CC(=O)O)NC(=O)[C@H](CCCCN)NC(=O)CCNC1=O` (cyclo(DKR[hLeu][βAla]K)) gave an IC50 of 0.22 µM. For `CC(C)(C)C[C@@H]1NC(=O)[C@H](CCCNC(=N)N)NC(=O)[C@H](CCCCN)NC(=O)[C@H](CC(=O)O)NC(=O)[C@H](CCCCN)NC(=O)CCNC1=O` (cyclo(DKR[tBuAla][βAla]K)), the IC50 was 0.256 µM. `CC(C)C[C@@H]1NC(=O)[C@H](CCCCNC(=N)N)NC(=O)[C@H](CCCCN)NC(=O)[C@H](CC(=O)O)NC(=O)[C@H](CCCCN)NC(=O)C[C@H](CO)NC1=O` (cyclo(DK[hArg]L[β3hS]K)) was tested, and the IC50 was 0.368 µM. In the case of `CC(C)C[C@@H]1NC(=O)[C@H](CCCNC(=N)N)NC(=O)[C@H](CCN)NC(=O)[C@H](CC(=O)O)NC(=O)[C@H](CCCCN)NC(=O)CCNC1=O` (cyclo(D[Dab]RL[βAla]K)), the IC50 is reported as greater than 5 µM. `CC(C)C[C@@H]1NC(=O)[C@H](CCCNC(=N)N)NC(=O)[C@H](CN)NC(=O)[C@H](CC(=O)O)NC(=O)[C@H](CCCCN)NC(=O)CCNC1=O` (cyclo(D[Dap]RL[βAla]K)) gave an IC50 greater than 5 µM. `CC(C)C[C@@H]1NC(=O)[C@H](CCCNC(=N)N)NC(=O)[C@H](CCCC[N+](C)(C)C)NC(=O)[C@H](CC(=O)O)NC(=O)[C@H](CCCCN)NC(=O)CCNC1=O` (cyclo(D[Lys(Me3)]RL[βAla]K)) was tested, and the IC50 was greater than 10 µM. With `CC(C)C[C@@H]1NC(=O)[C@H](CCCNC(=N)N)NC(=O)[C@H](CCCN)NC(=O)[C@H](CC(=O)O)NC(=O)[C@H](CCCCN)NC(=O)CCNC1=O` (cyclo(D[Orn]RL[βAla]K)) the IC50 was greater than 5 µM. In the case of `CC(C)C[C@@H]1NC(=O)[C@H](CCCNC(=N)N[N+](=O)[O-])NC(=O)[C@H](CCCCN)NC(=O)[C@H](CC(=O)O)NC(=O)[C@H](CCCCN)NC(=O)C[C@H](CO)NC1=O` (cyclo([Arg(NO2)]L[β3hS]KDK)), the IC50 is reported as 1.24 µM. `CC(C)C[C@@H]1NC(=O)[C@H](CCCNC(=N)N[N+](=O)[O-])NC(=O)[C@H](CCCCN)NC(=O)[C@H](CC(=O)O)NC(=O)[C@H](CCCCN)NC(=O)CCNC1=O` (cyclo([Arg(NO2)]L[βAla]KDK)) gave an IC50 of 2.35 µM. `CC(C)C[C@@H]1NC(=O)[C@H](CCCNC(N)=O)NC(=O)[C@H](CCCCN)NC(=O)[C@H](CC(=O)O)NC(=O)[C@H](CCCCN)NC(=O)C[C@H](CO)NC1=O` (cyclo([Cit]L[β3hS]KDK)) showed an IC50 of 0.192 µM. Work on `CC(C)C[C@@H]1NC(=O)[C@H](CCCNC(N)=O)NC(=O)[C@H](CCCCN)NC(=O)[C@H](CC(=O)O)NC(=O)[C@H](CCCCN)NC(=O)CCNC1=O` (cyclo([Cit]L[βAla]KDK)) yielded an IC50 of 0.89 µM.
